Assays:
UACC-257 [1] = experiment: Cytotoxicity against human UACC257 cells by sulforhodamine B assay; format: functional
How it was run: (§1)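 NCI Developmental Therapeutics Program 60-cell-line human tumor panel screen, run at NCI. A single-concentration pre-screen was followed by a five-concentration dose-response in 10-fold steps. GI50 is the concentration that reduces growth of treated cells to half that of untreated control cells. TGI is the concentration that completely halts growth.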

OVCAR-4 = experiment: Cytotoxicity against human OVCAR4 cells by sulforhodamine B assay; format: functional; how it was run: as §1
SK-OV-3 [2] = experiment: Cytotoxicity against human SKOV3 cells by sulforhodamine B assay; format: functional; how it was run: as §1
RXF 393 = experiment: Cytotoxicity against human RXF393 cells by sulforhodamine B assay; format: functional; how it was run: as §1
UACC-257 [3] = experiment: Cytotoxicity against human UACC257 cells assessed as cell growth at 8 nM by sulforhodamine B assay relative to control; format: functional; conditions: read-out: Activity
M14 [4] = experiment: Cytotoxicity against human M14 cells assessed as cell growth at 8 nM by sulforhodamine B assay relative to control; format: functional; conditions: read-out: Activity
SW-620 [5] = experiment: Cytotoxicity against human SW620 cells assessed as cell growth at 8 nM by sulforhodamine B assay relative to control; format: functional; conditions: read-out: Activity
NCI-H322M [6] = experiment: Cytotoxicity against human NCI-H322M cells assessed as cell growth at 8 nM by sulforhodamine B assay relative to control; format: functional; conditions: read-out: Activity
Mus musculus = experiment: Acute toxicity in athymic nude mouse assessed as mortality at 25 mg/kg, […]; format: organism-based; parameters: dose 25 mg/kg, route intraperitoneal; conditions: in vivo, ip, 576 h
RPMI-8226 [7] = experiment: Cytotoxicity against human RPMI8226 cells assessed as cell growth at 8 nM by sulforhodamine B assay relative to control; format: functional; conditions: read-out: Activity
PC-3 = experiment: Cytotoxicity against human PC3 cells assessed as cell growth at 8 nM by sulforhodamine B assay relative to control; format: functional; conditions: read-out: Activity
Hs-578T [8] = experiment: Cytotoxicity against human Hs578T cells assessed as cell growth at 8 nM by sulforhodamine B assay relative to control; format: functional; conditions: read-out: Activity
RPMI-8226 [9] = experiment: Cytotoxicity against human RPMI8226 cells assessed as cell growth at 80 nM by sulforhodamine B assay relative to control; format: functional; conditions: read-out: Activity
HOP-62 [10] = experiment: Cytotoxicity against human HOP62 cells assessed as cell growth at 80 nM by sulforhodamine B assay relative to control; format: functional; conditions: read-out: Activity
HOP-92 = experiment: Cytotoxicity against human HOP92 cells assessed as cell growth at 80 nM by sulforhodamine B assay relative to control; format: functional; conditions: read-out: Activity
SK-OV-3 [11] = experiment: Cytotoxicity against human SKOV3 cells assessed as cell growth at 80 nM by sulforhodamine B assay relative to control; format: functional; conditions: read-out: Activity
TK-10 = experiment: Cytotoxicity against human TK10 cells assessed as cell growth at 80 nM by sulforhodamine B assay relative to control; format: functional; conditions: read-out: Activity
DU-145 = experiment: Cytotoxicity against human DU145 cells assessed as cell growth at 80 nM by sulforhodamine B assay relative to control; format: functional; conditions: read-out: Activity
Hs-578T [12] = experiment: Cytotoxicity against human Hs578T cells assessed as cell growth at 80 nM by sulforhodamine B assay relative to control; format: functional; conditions: read-out: Activity
RPMI-8226 [13] = experiment: Cytotoxicity against human RPMI8226 cells assessed as cell growth at 800 nM by sulforhodamine B assay relative to control; format: functional; conditions: read-out: Activity
SF-295 [14] = experiment: Cytotoxicity against human SF295 cells assessed as cell growth at 800 nM by sulforhodamine B assay relative to control; format: functional; conditions: read-out: Activity
IGROV-1 = experiment: Cytotoxicity against human IGROV1 cells assessed as cell growth at 800 nM by sulforhodamine B assay relative to control; format: functional; conditions: read-out: Activity
NCI-H226 = experiment: Cytotoxicity against human NCI-H226 cells assessed as cell growth at 8 uM by sulforhodamine B assay relative to control; format: functional; conditions: read-out: Activity
NCI-H322M [15] = experiment: Cytotoxicity against human NCI-H322M cells assessed as cell growth at 8 uM by sulforhodamine B assay relative to control; format: functional; conditions: read-out: Activity
KM12 = experiment: Cytotoxicity against human KM12 cells assessed as cell growth at 8 uM by sulforhodamine B assay relative to control; format: functional; conditions: read-out: Activity
SW-620 [16] = experiment: Cytotoxicity against human SW620 cells assessed as cell growth at 8 uM by sulforhodamine B assay relative to control; format: functional; conditions: read-out: Activity
SF-295 [17] = experiment: Cytotoxicity against human SF295 cells assessed as cell growth at 8 uM by sulforhodamine B assay relative to control; format: functional; conditions: read-out: Activity
SK-MEL-2 = experiment: Cytotoxicity against human SK-MEL-2 cells assessed as cell growth at 8 uM by sulforhodamine B assay relative to control; format: functional; conditions: read-out: Activity
MOLT-4 = experiment: Cytotoxicity against human MOLT4 cells assessed as cell growth at 80 uM by sulforhodamine B assay relative to control; format: functional; conditions: read-out: Activity
RPMI-8226 [18] = experiment: Cytotoxicity against human RPMI8226 cells assessed as cell growth at 80 uM by sulforhodamine B assay relative to control; format: functional; conditions: read-out: Activity
A549 = experiment: Cytotoxicity against human A549 cells assessed as cell growth at 80 uM by sulforhodamine B assay relative to control; format: functional; conditions: read-out: Activity
How it was run: (§2)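 Run at NCI in the DTP 60-cell-line human tumor panel by standard procedure. Compounds were first screened at a single concentration, then tested at five tenfold-spaced concentrations. GI50 is the concentration reducing treated-cell growth to half that of untreated controls; TGI is the concentration completely halting growth.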

SF-295 [19] = experiment: Cytotoxicity against human SF295 cells assessed as cell growth at 80 uM by sulforhodamine B assay relative to control; format: functional; conditions: read-out: Activity
Malme-3M = experiment: Cytotoxicity against human MALME-3M cells assessed as cell growth at 80 uM by sulforhodamine B assay relative to control; format: functional; conditions: read-out: Activity
M14 [20] = experiment: Cytotoxicity against human M14 cells assessed as cell growth at 80 uM by sulforhodamine B assay relative to control; format: functional; conditions: read-out: Activity
UACC-257 [21] = experiment: Cytotoxicity against human UACC257 cells assessed as cell growth at 80 uM by sulforhodamine B assay relative to control; format: functional; conditions: read-out: Activity
786-0 = experiment: Cytotoxicity against human 786-0 cells assessed as cell growth at 80 uM by sulforhodamine B assay relative to control; format: functional; conditions: read-out: Activity; how it was run: as §2
BT-549 = experiment: Cytotoxicity against human BT549 cells assessed as cell growth at 80 uM by sulforhodamine B assay relative to control; format: functional; conditions: read-out: Activity; how it was run: as §2
SR = experiment: Cytotoxicity against human SR cells by sulforhodamine B assay; format: functional; how it was run: as §1
EKVX = experiment: Cytotoxicity against human EKVX cells by sulforhodamine B assay; format: functional
How it was run: (§3)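 Run by the NCI Developmental Therapeutics Program on its 60-line human tumour cell panel using the standard procedure. Compounds went through a single-concentration prescreen first, and those active by NCI criteria went on to a five-concentration growth-inhibition test. GI50 is the concentration that cuts growth of treated cells to half that of untreated control cells.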

HOP-62 [22] = experiment: Cytotoxicity against human HOP62 cells by sulforhodamine B assay; format: functional; how it was run: as §3

Compound: C/C=C1\NC(=O)[C@H](Cc2ccccc2)NC(=O)[C@@H](C(C)C)NC(=O)[C@@H]([C@@H](C)CC)NC(=O)[C@H](NC(=O)[C@H](NC(=O)[C@H](CCCNCc2ccc(N3CCOCC3)cc2)NC(=O)[C@H]2CCCN2C(=O)[C@H](NC(=O)[C@@H](NC(=O)[C@@H](NC(=O)[C@H](NC(=O)CCCC(C)C)C(C)C)[C@@H](C)O)C(C)C)C(C)C)[C@@H](C)CC)[C@@H](C)OC(=O)[C@H](C(C)C)NC1=O
- GI50 (UACC-257 [1]; read-out: GI50): 1340 nM
- TGI (UACC-257 [1]; read-out: TGI): 2650 nM
- GI50 (UACC-257 [1]; read-out: pGI50 (converted)): 1350 nM
- TGI (UACC-257 [1]; read-out: pTGI (converted)): 2630 nM
- GI50 (OVCAR-4): 1230 nM
- TGI (OVCAR-4; read-out: pTGI (converted)): 2820 nM
- GI50 (SK-OV-3 [2]; read-out: GI50): 178 nM
- TGI (SK-OV-3 [2]; read-out: TGI): 415 nM
- GI50 (SK-OV-3 [2]; read-out: pGI50 (converted)): 178 nM
- TGI (SK-OV-3 [2]; read-out: pTGI (converted)): 417 nM
- GI50 (RXF 393): 1580 nM
- LC50 (RXF 393): > 75900 nM
- TGI (RXF 393; read-out: pTGI (converted)): 3550 nM
- growth at 0.008 µM (UACC-257 [3]): 101%
- growth at 0.008 µM (M14 [4]): 99%
- growth at 0.008 µM (SW-620 [5]): 104%
- growth at 0.008 µM (NCI-H322M [6]): 109%
- Activity (Mus musculus): Toxic
- growth at 0.008 µM (RPMI-8226 [7]): 111%
- growth at 0.008 µM (PC-3): 90%
- growth at 0.008 µM (Hs-578T [8]): 109%
- growth at 0.08 µM (RPMI-8226 [9]): 113%
- growth at 0.08 µM (HOP-62 [10]): 103%
- growth at 0.08 µM (HOP-92): 96%
- growth at 0.08 µM (SK-OV-3 [11]): 101%
- growth at 0.08 µM (TK-10): 96%
- growth at 0.08 µM (DU-145): 89%
- growth at 0.08 µM (Hs-578T [12]): 101%
- growth at 0.8 µM (RPMI-8226 [13]): 76%
- growth at 0.8 µM (SF-295 [14]): 101%
- growth at 0.8 µM (IGROV-1): 55%
- growth at 8 µM (NCI-H226): -55%
- growth at 8 µM (NCI-H322M [15]): -84%
- growth at 8 µM (KM12): -48%
- growth at 8 µM (SW-620 [16]): -98%
- growth at 8 µM (SF-295 [17]): -40%
- growth at 8 µM (SK-MEL-2): -74%
- growth at 80 µM (MOLT-4): 7%
- growth at 80 µM (RPMI-8226 [18]): -29%
- growth at 80 µM (A549): 4%
- growth at 80 µM (SF-295 [19]): -33%
- growth at 80 µM (Malme-3M): -23%
- growth at 80 µM (M14 [20]): -69%
- growth at 80 µM (UACC-257 [21]): -28%
- growth at 80 µM (786-0): -66%
- growth at 80 µM (BT-549): -49%
- GI50 (SR): 3020 nM
- LC50 (SR): > 75900 nM
- TGI (SR; read-out: pTGI (converted)): 36300 nM
- GI50 (EKVX): 776 nM
- TGI (EKVX; read-out: pTGI (converted)): 1910 nM
- GI50 (HOP-62 [22]): 1410 nM
- LC50 (HOP-62 [22]): 5750 nM
- TGI (HOP-62 [22]; read-out: pTGI (converted)): 2820 nM

Source: ChEMBL document CHEMBL1921722, “In vitro and in vivo evaluation of select kahalalide F analogs with antitumor and antifungal activities” (Bioorg Med Chem, 2011)
